A short description of assay [1]: The antiviral activity against HIV-1 in human peripheral blood mononuclear (PBM) cells expressed as inhibitory concentration. Type of assay: functional. In a few lines: (§1)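 PHA-stimulated human PBM cells infected with HIV-1 strain LAV-1 (about 63 000 dpm RT activity per 10^7 cells/10 mL medium), then drug added to duplicate or triplicate cultures. Incubated at 37 °C in 5% CO2 for 6 days. Supernatant RT activity measured on pelleted virus with (rA)n·(dT)12-18 template-primer, expressed as dpm/mL. EC50 taken from median-effect plot of dose-effect data.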

Assay [2] can be described thus: The antiviral activity against HIV-1 in human peripheral blood mononuclear (PBM) cells expressed as median effective concentration. Type of assay: functional. Conditions: read-out: ED50 (the source's name). In outline:
as §1

SMILES strings stand for the structures.

Usually IC50 stands for the concentration that inhibits the measured activity by half. A low value points to greater potency in that assay. Regarding `CNc1ncnc2c1ncn2C1CCC(CO)O1` (centres undefined), in assay [1], the IC50 was > 100 µM. Besides, the EC50 in assay [2] turned out to be 0.26 µM.

With `Nc1ncnc2c1ncn2[C@H]1CC[C@@H](CO)O1`, the IC50 in assay [1] was > 100 µM. Also, in assay [2], the EC50 was determined as 0.62 µM.

On to `CNc1ncnc2c1ncn2C1OC(CO)CC1F` (centres undefined), for which, in assay [1], the IC50 is > 100 µM. Besides, the EC50 in assay [2] was determined as 4.3 µM.

In the case of `CN(C)c1ncnc2c1ncn2C1CCC(CO)O1` (centres undefined), in assay [1], the IC50 is > 100 µM. In assay [2], the EC50 stood at 2.3 µM.

On to `OC[C@@H]1CC[C@H](n2cnc3c(Cl)ncnc32)O1`, for which the IC50 in assay [1] was > 100 µM. The EC50 in assay [2] was 2.1 µM.

Consider `Nc1nc(O)c2ncn([C@H]3CC[C@@H](CO)O3)c2n1`, for which the IC50 in assay [1] was > 100 µM. For the same molecule, the EC50 in assay [2] was 0.88 µM.

For `CCNc1ncnc2c1ncn2C1CCC(CO)O1` (centres undefined), the IC50 in assay [1] is > 100 µM. The EC50 in assay [2] stood at 5.2 µM.

Regarding `OC[C@@H]1CC[C@H](n2cnc3cncnc32)O1`, the IC50 in assay [1] is > 100 µM. In assay [2], the EC50 was > 100 µM.

With `OCC1CCC(n2cnc3c(NCc4ccccc4)ncnc32)O1` (centres undefined), inhibition in assay [1] was half-maximal at 10 µM (IC50). The EC50 in assay [2] was > 100 µM.

Regarding `OCC1CCC(n2cnc3c(S)ncnc32)O1` (centres undefined), in assay [1], the IC50 was > 100 µM. Moreover, the EC50 in assay [2] is 53.9 µM.

As for `CSc1ncnc2c1ncn2C1CCC(CO)O1` (centres undefined), in assay [1], the IC50 was > 100 µM. In addition, the EC50 in assay [2] is 3.6 µM.

Regarding `O=c1[nH]cnc2c1ncn2[C@H]1CC[C@@H](CO)O1` [DIDANOSINE], the IC50 in assay [1] was > 100 µM. For the same molecule, in assay [2], the EC50 was 5.5 µM.
